# Screens deposited in PubChem BioAssay by Broad Institute.
# rRNA inh HTS: inhibitors of bacterial rRNA selective over humanized ribosomes. 350,000 compounds, 1.6% hits. GFP signal change (wild-type ribosome), % (concentration not given with the values). E. coli WT GFP vs humanized-ribosome RFP mutants, fluorescence, 24 h; active compounds read low; DMSO median 0, no signal -100;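 active = significant combined selectivity score with lowered wild-type GFP, culture density cut under 30%, mutant RFP and density less affected; inactive = any of these conditions unmet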
# miR122 inh: blocks miR-122 activity in Huh7 sensor cells; Huh7 miR-122 Renilla luciferase sensor, 48 h; neutral wells = 0, positive control = 100; activation (reporter increase), % at 12.5 µM; 340,000 compounds, 0.3% hits;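 active = mean replicate activation score at least 90 and every replicate individually at or above 90; inconclusive = only one of the two criteria met; inactive = neither criterion met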;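 also: higher luciferase means less miR-122 activity so hits act as miR-122 inhibitors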
# Cneo AK release: causes C. neoformans cell lysis; adenylate kinase release luminescence, 4 h; normalised: neutral wells 0, clomiphene wells 100; lysis activity, % at 15 µM; 360,000 compounds, 0.2% hits; AID 651654;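 active = mean lysis activity across replicates of at least 80%, whatever share of replicates individually reach that level; inactive = mean lysis activity below 80%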
#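 Material – Cryptococcus neoformans yeast cells · Quantity – 5 × 10^6 yeast cells/mL · Buffer or medium – YPD medium · Compound – single dose · Timing – 4 h static compound exposure, 37 °C, read 1 h post-reagent · Signal – adenylate kinase release luminescence · Read-out basis – lysis from increased AK signal · Benchmarks – Clomiphene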
# E-sel inducer: induces E-selectin expression in human endothelial cells; P16581; HUVEC E-selectin immunofluorescence imaging; normalized: neutral wells 0, TNF-alpha wells 100; activation, % at 7.58 µM; 260,000 compounds, 0.37% hits;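 active = mean E-selectin-positive cell signal at least 10% of the positive control, reached in at least 60% of replicates, without over 20% cell loss; inconclusive = no rule given, readout overlaps actives, possibly toxicity-flagged; inactive = the rest, including those meeting only one limit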
# Target sequence (P16581 whole entry, looked up): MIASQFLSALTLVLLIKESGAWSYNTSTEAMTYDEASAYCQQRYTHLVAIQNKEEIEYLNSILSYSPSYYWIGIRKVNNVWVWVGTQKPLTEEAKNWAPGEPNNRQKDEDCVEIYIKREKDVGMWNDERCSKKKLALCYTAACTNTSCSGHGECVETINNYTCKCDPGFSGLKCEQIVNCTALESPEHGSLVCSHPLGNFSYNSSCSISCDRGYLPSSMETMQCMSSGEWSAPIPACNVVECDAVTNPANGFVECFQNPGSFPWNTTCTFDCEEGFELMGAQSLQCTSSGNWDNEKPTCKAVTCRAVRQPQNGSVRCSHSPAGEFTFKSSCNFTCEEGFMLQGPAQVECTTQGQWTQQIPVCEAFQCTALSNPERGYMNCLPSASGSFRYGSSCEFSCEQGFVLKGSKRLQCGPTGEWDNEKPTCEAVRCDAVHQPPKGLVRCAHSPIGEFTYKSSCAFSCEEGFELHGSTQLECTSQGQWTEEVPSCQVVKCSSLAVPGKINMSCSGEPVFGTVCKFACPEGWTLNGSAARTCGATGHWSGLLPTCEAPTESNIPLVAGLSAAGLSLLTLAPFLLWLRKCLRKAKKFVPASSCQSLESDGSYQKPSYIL
#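 Assay system: HUVEC primary endothelial cells. Input: 3,000 HUVEC seeded per well. Doses: one compound dose added by pin transfer. Read-out basis: % PE-positive cells. Benchmarks: TNF-alpha high, DMSO low. Detection: immunofluorescence imaging. Buffer or medium: EGM-2, gelatin.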
# DENV2 CPE rescue: protects cells from dengue virus 2 cytopathic effect; DENV2-infected cells, cytopathic effect rescue, plate reader; CPE inhibition, % at 9.99 µM; 350,000 compounds, 1.7% hits; in the data active = CPE inhibition above about 20%, passing the limit was not always enough; inconclusive = no clear call, values can overlap the other calls; tested in BHK-21 cells;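 also: 0% = median of neutral control wells and 100% = median of positive control wells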
# An asterisk follows results filed as active; ? = inconclusive; / = not tested or not shown; [ ] = dose if it differs, or a comment. Rows were chosen to be rich in hits. Some 3.1% of all compounds tested hit in one or more screens of this group.
SMILES,rRNA inh HTS,miR122 inh,Cneo AK release,E-sel inducer,DENV2 CPE rescue
COCC(=O)N(C)C[C@@H]1Oc2ncc(-c3cccc(OC)c3)cc2C(=O)N([C@H](C)CO)C[C@H]1C,3,-4[16.7 µM],-1,0,8
CC(C)Oc1cc(F)ccc1-c1cc(C(=O)NCC2CCCCC2)[nH]n1,-21,-5,1,0,3
[N-]=[N+]=NCc1ccccc1C[C@]1(C(N)=O)N=C(c2ccc(OCCCO)cc2)O[C@H]1c1ccccc1,/,/,2,/,25*
Cc1nc(N2CCCCC2)sc1C(=O)c1ccc(SCCO)c([N+](=O)[O-])c1,-20*,-7,0,1,10
Cc1ccc(N=c2c([N+](=O)[O-])nn(-c3ccccc3)n2O)c(C)c1,-25*,-4,-7,/,0
CCNC(=O)C[C@@H]1CC[C@H]2[C@@H](COC[C@H](O)CN2C(=O)CC)O1,-1,-5[16.7 µM],-4,0,48*
CNC(=O)C[C@H]1CC[C@H]2[C@H](COc3ccc(NC(=O)Nc4ccc(Cl)cc4)cc3C(=O)N2C)O1,-2,8[16.7 µM],1,0,-4
O=C(C[C@H]1C[C@@H]2c3cc(NC(=O)Nc4ccccc4)ccc3O[C@@H]2[C@H](CO)O1)NCC(F)(F)F,0,-1[16.7 µM],-4,0,7
Cc1ccc(S(=O)(=O)N2[C@@H](c3cccc(Cl)c3)C(C(=O)O)=CC[C@H]2c2cccc(C)c2)cc1,-23*,/,0,0,?
COC(=O)c1ccc(-n2c(C)ccc2-c2ccccc2)cc1,-22*,4,-3,/,-2
COc1ccc2nc3cc([N+](=O)[O-])ccc3c(NNc3ccc([N+](=O)[O-])cc3)c2c1,-18*,-8,/,0,2
C[C@H](CO)N1C[C@H](C)[C@@H](CN(C)S(C)(=O)=O)Oc2ccc(NC(=O)C3CCCCC3)cc2CC1=O,9,-1[16.7 µM],-4,27*,18
Cc1ccccc1-c1ccc([C@H]2[C@H]3CN(C(=O)Nc4ccccc4)CCCCN3[C@H]2CO)cc1,-11,-2[16.7 µM],45,0,-9
COCC#Cc1ccc([C@H]2[C@@H](CO)N3CCCCN(S(=O)(=O)c4ccc(OC)cc4)C[C@@H]23)cc1,-1,-1[16.7 µM],1,0,-16
Cc1noc(C)c1S(=O)(=O)N(C)C[C@@H]1OCCCC[C@@H](C)Oc2ccc(NC(=O)Cc3ccccc3)cc2C(=O)N([C@@H](C)CO)C[C@@H]1C,-1,/,/,0,52*
CO[C@@H]1CN(C)C(=O)c2cc(NC(=O)C3CCCC3)ccc2OC[C@@H](C)N(Cc2nccs2)C[C@H]1C,-3,5[16.7 µM],-3,0,-7
CCC(=O)Nc1ccc2c(c1)OC[C@@H](C)N(C(=O)CN1CCOCC1)C[C@H](C)[C@@H](OC)CN(C)C2=O,0,1[16.7 µM],-3,0,12
O=C(NC1CCCCC1)N[C@H]1C=C[C@@H](CC(=O)N2CCOCC2)O[C@H]1CO,-1,/,104*,-1,?
COCCNC(=O)c1onc(CSc2cc(C)ccc2C)c1C(=O)O,1,-2,1,0,-7
COc1cccc(N2CCc3c(C)nc4ccc(Cl)cc4c32)c1,-6,-1,10,0,41*
O=S(Cc1ccccc1)CC(O)(c1ccc(Cl)cc1)c1ccc(Cl)cc1 (centres undefined),/,139*,6,0,/
C[C@H](CO)N1C[C@H](C)[C@@H](CN(C)Cc2ccncc2)Oc2ccc(NC(=O)Nc3ccc(F)cc3)cc2CC1=O,-5,0[16.7 µM],1,-4,1
C/C=C/c1ccc([C@H]2[C@@H](CNC(=O)c3ccncc3)N(C(C)=O)[C@H]2CO)cc1,-2,-29[16.7 µM],-1,0,?
Cc1noc(NS(=O)(=O)c2ccc(NC(=O)c3ccc(OC(C)C)cc3)cc2)c1C,-31*,/,/,/,6
COc1ccccc1-c1cn(CC[C@@H]2CC[C@@H](NS(=O)(=O)c3ccccc3C)[C@H](CO)O2)nn1,-5,/,1,-1,-2
SMILES,rRNA inh HTS,miR122 inh,Cneo AK release,E-sel inducer,DENV2 CPE rescue
Cc1ccsc1/C=C1\CCC(C2CCCC2)C1=O (centres undefined),-23*,-3,/,/,0
N#Cc1c(NC(=O)c2cccnc2)sc2c1CCC2,/,8,-1,/,/
Nc1cc(=O)[nH]c(N)n1,-13*,-2,-2,?,-1
CS(=O)(=O)N(CC(=O)Nc1cccc(F)c1)c1cccc([N+](=O)[O-])c1,/,277*,-8,/,/
COc1ccc2c3c(n(C)c2c1)[C@@H](CO)N(CC1CC1)CC31CN(C(=O)c2ccc(F)cc2)C1,-5,/,/,0,?
CCCCC1C(=O)N(c2ccccc2)N(c2ccc(O)cc2)C1=O (centres undefined),/,-30,0,152*,-1
N#CCSc1ncnc2ccccc12,4,3,/,1,3
Cc1noc(C)c1S(=O)(=O)Nc1ccc2c(c1)C(=O)N([C@@H](C)CO)C[C@@H](C)[C@@H](CN(C)Cc1ccc3c(c1)OCO3)OCCCC[C@H](C)O2,1,-9[16.7 µM],3,0,-9
COc1ccc([C@@H]2CC=C(C(=O)O)[C@H](c3ccc(C(C)(C)C)cc3)N2S(=O)(=O)c2ccc(C)cc2)cc1OC,-20*,8,-3,-2,?
CC1=C(C(=O)OCc2ccccc2)C(c2ccc(-c3ccccc3)cc2)NC(=O)N1CCCCCC(=O)O (centres undefined),-34*,-6,-2,0,?
COc1ccc(C)cc1NCc1cc(=O)oc2cc(-c3ccccc3)c(O)cc12,/,3,/,/,/
CO[C@@H]1CN(C)C(=O)c2ccc(NC(=O)Nc3ccccc3F)cc2OC[C@@H](C)N(C(=O)Nc2ccccc2F)C[C@H]1C,-3,-2[16.7 µM],0,0,?
C[C@H]1CCCCO[C@H](CN(C)C(=O)CCCN(C)C)[C@@H](C)CN([C@@H](C)CO)C(=O)c2cc(NS(=O)(=O)c3ccc(F)cc3)ccc2O1,1,2[16.7 µM],0,0,56*
NC(Cc1ccc(C(F)(F)F)cc1)c1csc(Nc2cc(Oc3ccccc3)ncn2)n1 (centres undefined),/,-4,-10,3,18
OC[C@H]1[C@@H](c2ccccc2)C2(CN(Cc3nccs3)C2)N1Cc1ccncc1,0,/,/,/,/
COc1cc(OC)cc(C(=O)NCCC(c2ccccc2)c2ccccc2)c1,-11,13,3,/,45*
C[C@H](CO)N1C[C@H](C)[C@@H](CN(C)C(=O)Nc2cccc(F)c2)Oc2ncc(C3=CCCCC3)cc2C1=O,-3,-18[16.7 µM],-1,0,20*
C[C@@H]1CN(C)C(=O)Cc2cc(N(C)C)ccc2O[C@@H]1CN(C)C(=O)OC(C)(C)C,-1,/,/,/,/
COc1ccc(CN(C)C[C@H]2Oc3ccc(NC(=O)CCCN(C)C)cc3C(=O)N([C@H](C)CO)C[C@H]2C)cc1,-1,/,/,35*,-5
COc1ccc(S(=O)(=O)N(C)C[C@@H]2Oc3ccc(NC(=O)Nc4ccc5c(c4)OCO5)cc3CC(=O)N([C@@H](C)CO)C[C@@H]2C)cc1,3,-12[16.7 µM],2,-13,1
C[C@H](CO)N1C[C@H](C)[C@H](CN(C)C(=O)Nc2cccc3ccccc23)OCCCC[C@H](C)Oc2ccc(NS(=O)(=O)c3cn(C)cn3)cc2C1=O,-2,10[16.7 µM],-13,0,103*
Cc1ccc(-c2csc(N/N=C/c3ccco3)n2)cc1,/,2,1,/,/
CC1C/C(=C/c2cccn2C)C(=O)/C(=C/c2cccn2C)C1 (centres undefined),/,-35,-1,/,/
